MsrA act: activators of bovine methionine sulfoxide reductase A; purified bovine MsrA, absorbance read-out; activation, % at 10.6 µM; actives 0.3% (n = 360,000); AID 602163; in the data active = activation above about 7.5%;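 note: 0% = vehicle and 100% = reference activator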
Tb MetRS inh: blocks T. brucei methionyl-tRNA synthetase activity. purified T. brucei MetRS, ATP depletion, Kinase-Glo luminescence. inhibition, % at 11.9 µM. actives 0.4% (n = 360,000);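 active = inhibition above a per-plate cutoff of the control wells' mean inhibition plus 3 SD, cut at about 5.5% in these data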;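 note: 0% = DMSO wells median and 100% = median of wells with control inhibitor compound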
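assay system = parasite MetRS enzyme | timing = 15 min preincubation, 2 h reaction, all 25 °C | evaluation = percent inhibition relative to median high and low control wells | medium = HEPES buffer containing pyrophosphatase, BSA, spermine, DTT | compound = single dose, 11.9 µM final nominal, 0.9% final DMSO | detection = Kinase-Glo luminescence, ATP depletion format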
MsrA inhibitor: inhibitors of bovine MsrA; purified bovine MsrA, absorbance read-out; inhibition, % at 15.5 µM; actives 0.75% (n = 360,000); AID 651718; in the data active = inhibition above about 4.5%;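 note: 0% = vehicle wells with enzyme and 100% = reference inhibitor wells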
AHR act: activates the human aryl hydrocarbon receptor | P35869 | AHR-responsive luciferase reporter cells, luminescence | activation, % at 5 µM | actives 2.5% (n = 320,000) | AID 2796; in the data active = activation above about 47%;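 note: 0% = vehicle wells and 100% = reference agonist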
HTR2A ag: agonists of mouse serotonin 5-HT2A receptor (HTR2A); P35363; activation, % at 7.6 µM; CHO-K1 mHTR2A beta-arrestin complementation, luminescence; percent of 30 µM serotonin response; actives 0.66% (n = 360,000);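 active = activation above a run cutoff, the mean activation of all tested compounds plus 3 SD, cut at about 14% in these data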;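 note: 0% = plate median of compound wells and 100% = 30 µM serotonin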
AI-2 QS mod: modulates the Vibrio harveyi AI-2 quorum sensing system. Vibrio harveyi JMH597 AI-2 luminescence/OD600 ratio, 9 h; hits give low values; strain lacks LuxN and CqsS sensors; 0 = neutral-control median. activity change, % at 7.5 µM. actives 0.4% (n = 300,000); in the data active = activity change below about -75%, passing the limit was not always enough; inconclusive = no clear call, values can overlap the other calls;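 note: luminescence divided by OD600 gain over 9 h not by final OD600 alone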
Tb MetRS conf: confirmation of Trypanosoma brucei MetRS inhibitors; shares compounds with Tb MetRS inh; T. brucei MetRS enzyme, luminescence (ATP depletion); inhibition, % at 11.9 µM; actives 93% (n = 1,400); in the data active = inhibition above about 7%
Jurkat tox: counter-screen for T. brucei MetRS inhibitors: Jurkat cell cytotoxicity | shares compounds with Tb MetRS inh | Jurkat cells viability, ATP luminescence | inhibition, % at 8.3 µM | actives 12% (n = 1,400) | AID 624413; in the data active = inhibition above about 15%;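 note: 0% = vehicle and 100% = reference inhibitor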
Tb MetRS inh FP: T. brucei MetRS inhibition, orthogonal assay; inhibition, % at 11.9 µM; shares compounds with Tb MetRS inh; purified T. brucei MetRS, fluorescence polarization; actives 44% (n = 1,400); in the data active = inhibition above about 17%;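 note: 0% = vehicle wells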
* hit, by the source's call. In the library only some 4.4% were active in any assay of this set; here they are far more common.

`O=C(NCc1cc(Cl)cc(Cl)c1)c1ccc2nc(COCCO)[nH]c2c1` gave MsrA act 0, Tb MetRS inh 21*, MsrA inhibitor 0, HTR2A ag -1, Tb MetRS conf 55*, Jurkat tox -8 and Tb MetRS inh FP 30*.
Cc1cccc(NC(=S)N/N=C/c2ccc(Cl)c([N+](=O)[O-])c2)c1 was read as MsrA act 2, Tb MetRS inh 0, MsrA inhibitor 1, AHR act 18, HTR2A ag -1 and AI-2 QS mod 17.
Screening COCc1nnc(NC(=O)c2cc(C(=O)OC)cc([N+](=O)[O-])c2)s1 returned MsrA act 3, Tb MetRS inh 0, MsrA inhibitor 1, AHR act 10, HTR2A ag 1 and AI-2 QS mod 27.
For CN1CCCc2cc(C=O)ccc21 the results were MsrA act -10, Tb MetRS inh -1, MsrA inhibitor 1, AHR act 2, HTR2A ag 1 and AI-2 QS mod -5.
For Cc1ccc(NC(=O)NC(=O)CN2CCCC2c2ccc3c(c2)OCCO3)cc1C (centres undefined) the results were MsrA act 0, Tb MetRS inh 0, MsrA inhibitor -1, AHR act 3 and HTR2A ag -4.
`Cn1cccc1/C=C(/C#N)C(N)=S` gave MsrA act -3, Tb MetRS inh 0, MsrA inhibitor 1, AHR act -3, HTR2A ag -3 and AI-2 QS mod 40.
Screening COc1ccc(OCC#CCn2ccnc2)cc1 returned MsrA act -13, Tb MetRS inh -2, MsrA inhibitor 1, AHR act 26, HTR2A ag 0 and AI-2 QS mod 15.
For O=C(O)c1cccnc1Sc1ccccc1 the results were MsrA act -4, Tb MetRS inh 0, MsrA inhibitor -1, AHR act -1, HTR2A ag 3 and AI-2 QS mod -16.
Screening O=C1c2ccccc2NC(c2ccc(F)cc2)N1Cc1ccccc1 (centres undefined) returned MsrA act -1, Tb MetRS inh -1, MsrA inhibitor -1, AHR act -2, HTR2A ag 1 and AI-2 QS mod 33.
Screening Cc1ccc(NC(=O)CN(C)C(=O)CCSc2ccc(F)cc2)cc1 returned MsrA act -5, Tb MetRS inh 43*, MsrA inhibitor -1, AHR act -1, HTR2A ag -3, Tb MetRS conf 80*, Jurkat tox 3 and Tb MetRS inh FP 60*.
Cc1onc(-c2ccccc2)c1C(=O)NN=Cc1cc(Cl)cc(Cl)c1O was read as MsrA inhibitor 0.
`Cc1cccc(NC(=O)c2ccc(-n3cncn3)c([N+](=O)[O-])c2)c1` gave MsrA act 1, Tb MetRS inh 20*, MsrA inhibitor 1, AHR act 2, HTR2A ag -3, AI-2 QS mod 16, Tb MetRS conf 57*, Jurkat tox -1 and Tb MetRS inh FP 29*.
For O=C(NCc1ccccc1)[C@@H]1CCCN1C(=O)[C@H]1CCCN1C(=O)c1ccccc1Cl the results were MsrA inhibitor -1.
Screening Cc1[nH]c2ccccc2c1C(=O)C(=O)N1CCN(C(=O)c2ccco2)CC1 returned MsrA act -4, Tb MetRS inh 6.4*, MsrA inhibitor 0, AHR act -1, HTR2A ag 0, AI-2 QS mod 10, Tb MetRS conf 11*, Jurkat tox 9 and Tb MetRS inh FP 2.
O=C(NCc1nc2ccccc2[nH]1)C1=C[C@@H](c2ccc(Br)cc2)C[C@@H](OCc2ccc(CO)cc2)O1 was read as MsrA act -9, Tb MetRS inh 79*, MsrA inhibitor 0, AHR act 9, HTR2A ag -5, AI-2 QS mod 27, Tb MetRS conf 101*, Jurkat tox 4 and Tb MetRS inh FP 84*.
For NC(=O)CC1(c2ccccc2)CCCCC1 the results were MsrA act -2, Tb MetRS inh 0, MsrA inhibitor 1 and HTR2A ag 0.
CCNC(=S)NNC(=O)c1ccc(S(=O)(=O)NCc2ccco2)cc1 was read as MsrA act -7, Tb MetRS inh 6.2*, MsrA inhibitor 2, AHR act 5, HTR2A ag 0, Tb MetRS conf 25*, Jurkat tox 6 and Tb MetRS inh FP 12.
Screening CC(Oc1ccc2c(-c3ccccc3)cc(=O)oc2c1)C(=O)NC(Cc1c[nH]c2ccc(O)cc12)C(=O)O (centres undefined) returned MsrA act -4, Tb MetRS inh 7.4*, MsrA inhibitor 2, AHR act 1, HTR2A ag -3, AI-2 QS mod 24, Tb MetRS conf 17*, Jurkat tox -4 and Tb MetRS inh FP 7.
COC(=O)c1cc2c(c3c4ccccc4n(S(=O)(=O)c4ccccc4)c13)C(=O)N(C)C2 was read as MsrA inhibitor 1.
For COC(=O)c1cc2c(c3c4cc(OC)ccc4n(S(=O)(=O)c4ccc(OC)cc4)c13)C(=O)N(Cc1ccc(N(C)C)cc1)C2 the results were MsrA inhibitor 1.
Cc1sc(-c2ccccn2)nc1OC(=O)c1ccc(Cl)c(Cl)c1 was read as MsrA act -3, Tb MetRS inh 14*, MsrA inhibitor 1, AHR act 1, HTR2A ag 0, AI-2 QS mod 26, Tb MetRS conf 3, Jurkat tox 2 and Tb MetRS inh FP 0.
Screening O=C(NCc1nc2ccccc2[nH]1)c1cccc(S(=O)(=O)N2CCOCC2)c1 returned MsrA act -2, Tb MetRS inh 65*, MsrA inhibitor 0, AHR act 3, HTR2A ag -1, AI-2 QS mod 31, Tb MetRS conf 94*, Jurkat tox 7 and Tb MetRS inh FP 58*.
Screening O=C(NCc1ccccc1)C1=C[C@H](c2ccc(Br)cc2)C[C@H](OCCCCO)O1 returned MsrA act -3, Tb MetRS inh 0, MsrA inhibitor 0, AHR act 0, HTR2A ag -8 and AI-2 QS mod 16.

Compound activity: PubChem, several laboratories
